# Activity calls are given as the source filed them.
# Columns and labels:
# Enterococcus faecium [1] = experiment: Antibacterial activity against vancomycin-resistant Enterococcus faecium OEF42 assessed as reduction in bacterial growth incubated for 24 hrs; assay type: functional
# Enterococcus faecium [2] = experiment: Antibacterial activity against vancomycin-resistant Enterococcus faecium OEF65 assessed as reduction in bacterial growth incubated for 24 hrs; assay type: functional
# Staphylococcus aureus [3] = experiment: Antibacterial activity against vancomycin-intermediate resistant Staphylococcus aureus Mu50 assessed as reduction in bacterial growth incubated for 24 hrs; assay type: functional
# Staphylococcus aureus [4] = experiment: Antibacterial activity against Staphylococcus aureus ATCC 25923 assessed as reduction in bacterial growth incubated for 24 hrs; assay type: functional
# Staphylococcus aureus [5] = experiment: Antibacterial activity against methicillin-resistant Staphylococcus aureus NCTC 12493 assessed as reduction in bacterial growth incubated for 24 hrs; assay type: functional
# Streptococcus pyogenes [6] = experiment: Antibacterial activity against Streptococcus pyogenes SPY1 assessed as reduction in bacterial growth incubated for 24 hrs; assay type: functional
# Streptococcus pyogenes [7] = experiment: Antibacterial activity against Streptococcus pyogenes SPY2 assessed as reduction in bacterial growth incubated for 24 hrs; assay type: functional
# Streptococcus pyogenes [8] = experiment: Antibacterial activity against Streptococcus pyogenes SPY3 assessed as reduction in bacterial growth incubated for 24 hrs; assay type: functional
# Escherichia coli [9] = experiment: Antibacterial activity against Escherichia coli EC2 harboring CTX-M-15 assessed as reduction in bacterial growth incubated for 24 hrs; assay type: functional
# Escherichia coli [10] = experiment: Antibacterial activity against Escherichia coli EC204 harboring NDM-1 assessed as reduction in bacterial growth incubated for 24 hrs; assay type: functional
# Escherichia coli [11] = experiment: Antibacterial activity against Escherichia coli NCTC 12241 assessed as reduction in bacterial growth incubated for 24 hrs; assay type: functional
# Acinetobacter baumannii [12] = experiment: Antibacterial activity against Acinetobacter baumannii AB12 harboring OXA-23 assessed as reduction in bacterial growth incubated for 24 hrs; assay type: functional
# Acinetobacter baumannii [13] = experiment: Antibacterial activity against Acinetobacter baumannii AB14 harboring OXA-23 clone 1 assessed as reduction in bacterial growth incubated for 24 hrs; assay type: functional
# Acinetobacter baumannii [14] = experiment: Antibacterial activity against Acinetobacter baumannii AB16 harboring OXA-23 clone 2 assessed as reduction in bacterial growth incubated for 24 hrs; assay type: functional
# Acinetobacter baumannii [15] = experiment: Antibacterial activity against Acinetobacter baumannii NCTC 19606 assessed as reduction in bacterial growth incubated for 24 hrs; assay type: functional
# Pseudomonas aeruginosa [16] = experiment: Antibacterial activity against Pseudomonas aeruginosa PAO1 assessed as reduction in bacterial growth incubated for 24 hrs; assay type: functional
# Pseudomonas aeruginosa [17] = experiment: Antibacterial activity against Pseudomonas aeruginosa PA14 assessed as reduction in bacterial growth incubated for 24 hrs; assay type: functional
# Pseudomonas aeruginosa [18] = experiment: Antibacterial activity against Pseudomonas aeruginosa PA30 harboring VIM-2 assessed as reduction in bacterial growth incubated for 24 hrs; assay type: functional
# Pseudomonas aeruginosa [19] = experiment: Antibacterial activity against Pseudomonas aeruginosa ATCC 27853 assessed as reduction in bacterial growth incubated for 24 hrs; assay type: functional
# [20] = tested on: Stenotrophomonas maltophilia; experiment: Antibacterial activity against Stenotrophomonas maltophilia SMS01 assessed as reduction in bacterial growth incubated for 24 hrs; assay type: functional
# [21] = tested on: Stenotrophomonas maltophilia; experiment: Antibacterial activity against Stenotrophomonas maltophilia SMB07 assessed as reduction in bacterial growth incubated for 24 hrs; assay type: functional
# [22] = tested on: Stenotrophomonas maltophilia; experiment: Antibacterial activity against Stenotrophomonas maltophilia NCTC 10258 assessed as reduction in bacterial growth incubated for 24 hrs; assay type: functional
# Enterococcus faecium [23] = experiment: Antibacterial activity against vancomycin-resistant Enterococcus faecium OEF42 assessed as reduction in bacterial growth incubated for 24 hrs in presence of curcumin; assay type: functional
# Streptococcus pyogenes [24] = experiment: Antibacterial activity against Streptococcus pyogenes SPY1 assessed as reduction in bacterial growth incubated for 24 hrs in presence of curcumin; assay type: functional
# Staphylococcus aureus [25] = experiment: Synergistic antibacterial activity against methicillin-resistant Staphylococcus aureus NCTC 12493 assessed as fractional inhibitory concentration index measured after 24 hrs in presence of curcumin by checkerboard assay; assay type: functional
# In short: (§1)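 FICI was derived from checkerboard MICs. Synergy was defined as FICI ≤ 0.5 and additive as FICI > 0.5−4.0. Where an MIC was not reached, the dilution above the maximum dose was used in the FICI calculation. Experiments were run in triplicate and reported as means.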
# Acinetobacter baumannii [26] = experiment: Synergistic antibacterial activity against Acinetobacter baumannii AB16 harboring OXA-23 clone 2 assessed as fractional inhibitory concentration index measured after 24 hrs in presence of curcumin by checkerboard assay; assay type: functional; in short: as §1
# Enterococcus faecalis [27] = experiment: Antibacterial activity against Enterococcus faecalis ATCC 29212 assessed as reduction in bacterial growth incubated for 24 hrs; conditions: ATCC 29212, 24 h
# Streptococcus pyogenes [28] = experiment: Synergistic antibacterial activity against Streptococcus pyogenes SPY3 assessed as fractional inhibitory concentration index measured after 24 hrs in presence of curcumin by checkerboard assay
# Streptococcus pyogenes [29] = experiment: Antibacterial activity against Streptococcus pyogenes SPY2 assessed as reduction in bacterial growth incubated for 24 hrs in presence of polymyxin B; assay type: functional
# Acinetobacter baumannii [30] = experiment: Antibacterial activity against Acinetobacter baumannii AB16 harboring OXA-23 clone 2 assessed as reduction in bacterial growth incubated for 24 hrs in presence of polymyxin B; assay type: functional
# Pseudomonas aeruginosa [31] = experiment: Antibacterial activity against Pseudomonas aeruginosa PA14 assessed as reduction in bacterial growth incubated for 24 hrs in presence of polymyxin B; assay type: functional
# [32] = tested on: Stenotrophomonas maltophilia; experiment: Antibacterial activity against Stenotrophomonas maltophilia SMB07 assessed as reduction in bacterial growth incubated for 24 hrs in presence of polymyxin B; assay type: functional
# Pseudomonas aeruginosa [33] = experiment: Bactericidal activity against Pseudomonas aeruginosa ATCC 27853 assessed as bacterial cell death at 0.5 fold MIC measured after 4 to 6 hrs in presence of polymyxin B at MIC by time kill assay relative to control; assay type: functional; conditions: time 4-6 hrs
# In short: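 Time-kill in 10 mL Mueller-Hinton 2 broth, 37 °C with continuous agitation, 24 h. Inoculum was a 1/1000 dilution of a 16 h overnight culture, about 10^6 CFU/mL. Single agents at 1× MIC; combination at 1× MIC polymyxin B plus 0.5× MIC curcumin. Samples at 0, 2, 4, 6 and 24 h were serially diluted and plated on IsoSensitest agar for CFU/mL.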
# Staphylococcus aureus [34] = experiment: Antibacterial activity against methicillin-resistant Staphylococcus aureus NCTC 12493 assessed as reduction in bacterial colony formation at 0.5 fold MIC measured after 24 hrs by time kill assay; assay type: functional, organism-based
# Enterococcus faecium [35] = experiment: Potentiation of polymyxin B-induced antibacterial activity against vancomycin-resistant Enterococcus faecium OEF42 assessed as fold reduction in polymyxin B MIC measured after 24 hrs in presence of polymyxin B by checkerboard assay; assay type: functional
# Acinetobacter baumannii [36] = experiment: Potentiation of polymyxin B-induced antibacterial activity against Acinetobacter baumannii NCTC 19606 assessed as fold reduction in polymyxin B MIC measured after 24 hrs in presence of polymyxin B by checkerboard assay; assay type: functional
# Pseudomonas aeruginosa [37] = experiment: Potentiation of polymyxin B-induced antibacterial activity against Pseudomonas aeruginosa ATCC 27853 assessed as fold reduction in polymyxin B MIC measured after 24 hrs in presence of polymyxin B by checkerboard assay; assay type: functional
# [38] = tested on: Stenotrophomonas maltophilia; experiment: Potentiation of polymyxin B-induced antibacterial activity against Stenotrophomonas maltophilia SMS01 assessed as fold reduction in polymyxin B MIC measured after 24 hrs in presence of polymyxin B by checkerboard assay; assay type: functional
# Enterococcus faecalis [39] = experiment: Potentiation of polymyxin B-induced antibacterial activity against Enterococcus faecalis ATCC 29212 assessed as fold reduction in polymyxin B MIC measured after 24 hrs in presence of polymyxin B by checkerboard assay
Compound,MIC (Enterococcus faecium [1]) [µM],MIC (Enterococcus faecium [2]) [µM],MIC (Staphylococcus aureus [3]) [µM],MIC (Staphylococcus aureus [4]) [µM],MIC (Staphylococcus aureus [5]) [µM],MIC (Streptococcus pyogenes [6]) [µM],MIC (Streptococcus pyogenes [7]) [µM],MIC (Streptococcus pyogenes [8]) [µM],MIC (Escherichia coli [9]) [µM],MIC (Escherichia coli [10]) [µM],MIC (Escherichia coli [11]) [µM],MIC (Acinetobacter baumannii [12]) [µM],MIC (Acinetobacter baumannii [13]) [µM],MIC (Acinetobacter baumannii [14]) [µM],MIC (Acinetobacter baumannii [15]) [µM],MIC (Pseudomonas aeruginosa [16]) [µM],MIC (Pseudomonas aeruginosa [17]) [µM],MIC (Pseudomonas aeruginosa [18]) [µM],MIC (Pseudomonas aeruginosa [19]) [µM],MIC [20] [µM],other results
CC[C@H](C)CCCCC(=O)N[C@@H](CCN)C(=O)N[C@H](C(=O)N[C@@H](CCN)C(=O)N[C@H]1CCNC(=O)[C@H]([C@@H](C)O)NC(=O)[C@H](CCN)NC(=O)[C@H](CCN)NC(=O)[C@H](CC(C)C)NC(=O)[C@@H](Cc2ccccc2)NC(=O)[C@H](CCN)NC1=O)[C@@H](C)O.O=S(=O)(O)O,98,49,98,98,98,6.1,12.3,3.1,0.096,0.096,0.048,0.19,0.096,0.19,0.19,0.78,0.78,0.39,0.39,6.1,MIC [21]: 1.5 µM; MIC [22]: 1.5 µM; MIC (Enterococcus faecium [23]): 3.1 µM; MIC (Streptococcus pyogenes [24]): 0.19 µM; fractional inhibitory concentration index (FICI) (Staphylococcus aureus [25]): 0.031; fractional inhibitory concentration index (FICI) (Acinetobacter baumannii [26]): 0.068; MIC (Enterococcus faecalis [27]): 98 µM; fractional inhibitory concentration index (FICI) (Streptococcus pyogenes [28]): 0.5
COc1cc(/C=C/C(=O)CC(=O)/C=C/c2ccc(O)c(OC)c2)ccc1O [CURCUMIN],350,174,2780,2780,2780,350,174,174,2780,2780,2780,2780,1390,2780,2780,1390,1390,2780,1390,2780,MIC [21]: 2780 µM; MIC [22]: 2780 µM; MIC (Streptococcus pyogenes [29]): 22 µM; MIC (Acinetobacter baumannii [30]): 22 µM; MIC (Pseudomonas aeruginosa [31]): 22 µM; MIC [32]: 22 µM; Activity (Pseudomonas aeruginosa [33]): 100%; Activity (Staphylococcus aureus [34]): inactive; fold change (FC) (Enterococcus faecium [35]): 3; fold change (FC) (Acinetobacter baumannii [36]): 3; fold change (FC) (Pseudomonas aeruginosa [37]): 3; fold change (FC) [38]: 3; MIC (Enterococcus faecalis [27]): 350 µM; fold change (FC) (Enterococcus faecalis [39]): 3

# — ChEMBL document CHEMBL4715738, “In Vitro Antibacterial Activity of Curcumin-Polymyxin B Combinations against Multidrug-Resistant Bacteria Associated with Traumatic Wound Infections” (J Nat Prod, 2016)
